# RGS4 inh – inhibitors of human RGS4 | P49798 | 310,000 compounds, 0.45% hits | B-score at 10 µM | HEK293 M3R/RGS4 inducible, Fluo-4 calcium flux; active compounds read high; triggered by carbachol at its EC20 | AID 463165;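 active means B-score, a plate-corrected calcium signal, over three deviations above library mean, with baseline fluorescence within five deviations of library mean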;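 further: RGS4 expression induced by doxycycline in cells with stable M3 receptor; B-score is computed from the integrated fluorescence ratio over baseline after carbachol; higher B-score means a larger calcium signal and so more RGS4 inhibition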
# Target sequence (P49798 whole entry, looked up): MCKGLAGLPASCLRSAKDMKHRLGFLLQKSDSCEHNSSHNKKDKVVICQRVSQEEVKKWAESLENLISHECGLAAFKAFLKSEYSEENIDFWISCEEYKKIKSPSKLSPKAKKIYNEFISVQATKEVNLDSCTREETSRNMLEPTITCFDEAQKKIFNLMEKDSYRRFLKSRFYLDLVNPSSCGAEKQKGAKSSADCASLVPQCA
# RGS4 act – potentiators or activators of RGS4; AID 463111; HEK293 M3R/inducible RGS4, carbachol calcium flux Fluo4; active compounds read low; B-score at 10 µM; 310,000 compounds, 0.92% hits;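 active means B-score of the integrated calcium signal more than 4 SD below the library mean, with starting fluorescence not abnormally high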;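 further: negative B-score means reduced calcium response which marks RGS4 activation or potentiation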
#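 Reagent: ECmax carbachol challenge; Test system: M3R-expressing HEK293 line, RGS4 induced by doxycycline; Schedule: overnight RGS4 induction, 30 min dye load 37 °C, 20 min compound RT; Detection: calcium dye Fluo4 fluorescence; Read-out: Agonist-evoked peak-minus-minimum fluorescence over baseline, integrated ratio, B score.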
# MrgX1 antag – human MrgX1 receptor antagonism, primary screen. Q96LB2. MRGX1-HEK293 calcium flux, Fluo-4, BAM8-22 antagonism; active compounds read low. B-score at 10 µM. 310,000 compounds, 1.3% hits. AID 588676;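 active means calcium-response B-score plate-corrected more than 3 library SD below zero, starting fluorescence within 5 deviations, no agonist response on first addition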;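 further: peak minus trough fluorescence over baseline after final BAM8-22 challenge near maximal dose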
# Target sequence (Q96LB2 whole entry, looked up): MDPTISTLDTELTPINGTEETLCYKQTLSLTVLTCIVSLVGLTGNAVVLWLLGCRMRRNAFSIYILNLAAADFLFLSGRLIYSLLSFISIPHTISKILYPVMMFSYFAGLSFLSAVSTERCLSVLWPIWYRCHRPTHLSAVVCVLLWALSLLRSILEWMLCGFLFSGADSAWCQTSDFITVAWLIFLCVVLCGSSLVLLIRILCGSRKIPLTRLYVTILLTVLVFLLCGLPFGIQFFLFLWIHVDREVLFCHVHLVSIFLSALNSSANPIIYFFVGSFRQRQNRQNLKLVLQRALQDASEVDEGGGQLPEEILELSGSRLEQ
# MrgX1 PAM – human MrgX1 positive allosteric modulation, primary screen; B-score at 10 µM; MrgX1-HEK293, Fluo-4 calcium flux, FDSS; active compounds read high; 310,000 compounds, 0.63% hits; Q96LB2;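 active means plate-corrected calcium response at least 3 library SD above typical, normal starting fluorescence, not activating the receptor alone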;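 further: compound read alongside a low EC10 to EC30 dose of BAM8-22 agonist; peak minus trough fluorescence over baseline measured at the second addition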
# MrgX1 ag – activates human MrgX1 receptor signaling; Q96LB2; MrgX1-HEK293 cells, Fluo-4 calcium fluorescence, agonist mode; active compounds read high; B-score at 10 µM; 310,000 compounds, 0.44% hits; AID 588627;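 active means calcium response B-score plate-corrected fluorescence ratio at least 3 library SD, with starting fluorescence B-score inside 5 SD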
#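 Material – MrgX1-expressing HEK293 cells · Input – 15,000 cells seeded per well · Dosing – compound as first of three additions · Times – overnight seeding, then 1 h dark dye loading · Measured by – kinetic Fluo-4 NW fluorescence of intracellular calcium · Read-out – B-scored fluorescence response ratio · Benchmarks – positive and negative control wells on each plate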
# RGS4 inh valid – RGS4 inhibitor validation | shares compounds with RGS4 inh | HEK293 M3R/RGS4, carbachol calcium Fluo-4 fluorescence; carbachol added at its EC20; 0 = buffer wells, 100 = carbachol control | calcium response, % at 10 µM | 1,700 compounds, 65% hits | AID 492999;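 active means duplicate-averaged calcium response above the buffer-only control mean plus 5 SD of those controls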;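 further: integrated fluorescence ratio F max minus min over baseline F0; higher response in RGS4-induced cells means RGS4 inhibition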
# RGS4 uninduced – checks RGS4 inhibitor effects in non-induced HEK293 M3R cells; shares compounds with RGS4 inh; carbachol calcium Fluo-4; submaximal (EC20) carbachol stimulus; buffer wells 0%, carbachol control wells 100%; activity (percent), % at 10 µM; 1,900 compounds, 20% hits; AID 493000; call rule not given here;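 further: RGS4 induction absent so cells express M3R without RGS4; higher means more calcium signal and flags a non-specific hit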
# RGS4 inh ctr2 – signal in non-induced cells without carbachol, RGS4 inhibitor counter-screen. shares compounds with RGS4 inh. HEK293 M3R/RGS4 non-induced, Fluo-4 calcium, no carbachol; normalised: buffer wells 0%, carbachol wells 100%. 1,900 compounds, 22% hits. calcium response (agonist-mode artifact), % at 10 µM;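 active means duplicate-averaged calcium rise in uninduced cells above buffer wells' mean plus 5 SD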
# An asterisk follows results filed as active; i = inactive; · = not tested or not shown. The list is not random: actives were taken first. Their share in the collection is about 3.5%.
SMILES,RGS4 inh,RGS4 act,MrgX1 antag,MrgX1 PAM,MrgX1 ag,RGS4 inh valid,RGS4 uninduced,RGS4 inh ctr2
Cc1ccc(S(=O)(=O)N2CCC(C(=O)OCC(=O)N(C)CC(=O)Nc3ccc(F)cc3)CC2)cc1C,i,i,i,i,i,·,·,·
O=C(O)c1cccc(-c2ccc(/C=N/n3cnc4sc5c(c4c3=O)CCCC5)o2)c1,i,i,i,i,i,·,·,·
Cn1c(=NC(=O)COc2ccccc2)sc2ccccc21,i,i,i,i,i,·,·,·
Cc1ccccc1OCCNc1cc(N2CCN(CCO)CC2)ccc1[N+](=O)[O-],i,i,i,i,i,·,·,·
Cc1nc2ccc(NC(=O)c3cc([N+](=O)[O-])cc([N+](=O)[O-])c3Cl)cc2s1,·,·,i,i,i,·,·,·
Cc1cc(O)c2c(c1)C(=O)c1cc(O)cc(O)c1C2=O,i,i,i,i,i,·,·,·
CCCN(CCC)CCOc1cc(C)ccc1C(C)C,i,i,i,i,i,·,·,·
C=CCNC(=O)NC(=O)COC(=O)c1nc2nccc(C)n2n1,4.7*,i,i,i,i,i,i,i
O=C(c1cc(-c2ccccc2)n[nH]1)N1CCc2c([nH]c3ccccc23)C1c1ccccn1 (configuration not stated),7.3*,i,i,i,i,27%*,30%*,i
S=c1[nH]nc(-c2cccs2)n1/N=C/c1c(Cl)cccc1Cl,11*,i,i,i,i,17%*,i,i
Nc1cccn2c(-c3ccc(Cl)c(Cl)c3)cnc12,12*,i,i,i,i,7.5%*,i,i
O=S(=O)(Nc1nccs1)c1ccc(NCc2cc(Br)cc(Br)c2O)cc1,7.8*,i,i,i,i,6.0%*,44%*,i
C(=C\c1ccc2ccccc2n1)/c1ccccc1,i,i,i,i,i,·,·,·
COc1ccc(C(=O)O)cc1NC(=S)NC(=O)c1ccc(-c2ccc(Cl)cc2)o1,4.8*,i,·,·,·,i,i,i
CCOc1cccc(C2C(C(=O)c3ccc(C)o3)=C(O)C(=O)N2Cc2ccccc2)c1 (configuration not stated),4.7*,i,·,·,·,16%*,i,i
COc1ccc(Br)cc1CN1CCN(S(=O)(=O)Cc2ccccc2)CC1,28*,i,i,i,i,i,i,i
Cc1ccc(/C=C/C(=O)N2CCN(c3ncccn3)CC2)o1,14*,i,i,i,i,17%*,i,i
Cc1ccccc1CC(=O)N1CCCC(CNC(=O)c2ccc(F)cc2)C1 (configuration not stated),i,i,i,i,i,·,·,·
Cc1ccc(Cn2ccc(NC(=O)c3c(-c4ccccc4Cl)noc3C)n2)cc1,i,i,i,i,i,·,·,·
Cc1cc(Cl)ccc1Nc1ncccc1C(N)=O,5.3*,i,i,i,i,12%*,i,i
Cc1nn(C)c(C(=O)NNC(=S)NC2CCCCC2)c1Br,8.5*,i,i,i,i,23%*,32%*,i
CC1=CC(=O)C(C(C)C)=CC1=NC(=O)c1ccc(C)cc1,i,i,i,i,i,·,·,·
O=Cc1s/c(=N\S(=O)(=O)c2ccccc2)n(CCCCl)c1Cl,5.4*,i,·,·,·,9.0%*,i,20%*
Cc1ccc(S(=O)(=O)Nc2cccc(-c3ccc4nncn4n3)c2)cc1,i,i,i,i,i,·,·,·
Cc1cc(C)n(C(C[N+](=O)[O-])c2ccc(Cl)cc2)n1 (configuration not stated),14*,i,i,i,i,8.0%*,44%*,22%*
SMILES,RGS4 inh,RGS4 act,MrgX1 antag,MrgX1 PAM,MrgX1 ag,RGS4 inh valid,RGS4 uninduced,RGS4 inh ctr2
O=C1c2cc(O)cc(O)c2C(=O)c2c1cc(O)c([C@@H](CO)CCO)c2O,6.3*,i,i,i,i,18%*,i,67%*
COc1cc(=O)[nH]c(SCC(=O)Nc2ccc3ccccc3c2)n1,i,i,i,i,i,·,·,·
CCOC(=O)/C(C#N)=C/c1cn(CCC(=O)O)nc1-c1cccc(Br)c1,i,i,i,i,i,·,i,i
C=CCn1c(COc2ccccc2)nc2ccccc21,i,i,i,i,i,·,·,·
Cc1ccc(CN2CCN(/N=C/c3ccc(N(C)C)cc3)CC2)cc1,8.8*,i,i,i,i,i,i,i
O=C1C2CC=CCC2C(=O)N1c1ccc(NCCc2ccc(Cl)cc2)c([N+](=O)[O-])c1 (configuration not stated),i,i,i,i,i,·,·,·
Cc1cccc(NC(=O)C2C3CCCCC32)c1 (configuration not stated),i,i,i,i,i,·,·,·
CC(=O)c1ccc(NC(=O)Oc2ccccc2)cc1,i,i,i,i,i,·,·,·
CCOc1ccc(NC(=O)COC(=O)COc2cccc3c2OC(C)(C)C3)cc1,i,i,i,i,i,·,·,·
Cc1ccc(-c2cc(C(F)F)nc(NCc3cccnc3)n2)cc1,7.7*,i,i,i,i,i,i,i
Cc1nc(-c2nc(-c3c(C(=O)NNC(=O)c4ccc(Cl)cc4)noc3C)cs2)cs1,i,i,i,i,i,·,·,·
CCC(Cc1ccccc1)NC(=O)CSc1ccsc1[N+](=O)[O-] (configuration not stated),i,i,i,i,i,·,·,·

# Compound activity as filed in PubChem BioAssay.
